The structures appear in SMILES notation. Active and inactive are the calls of the source. The calls are words filed in the database; no cut-off is given here.

Results on seven molecules are retold here after ChEMBL document CHEMBL1817547, “Design, synthesis, and biological evaluation of curcumin analogues as multifunctional agents for the treatment of Alzheimer's disease” (Bioorg Med Chem, 2011).

The first series concerns SH-SY5Y. Nature of the series: Cytotoxicity against human SH-SY5Y cells assessed as cell viability at 2.5 uM. In kind it is cell-based. The method, boiled down: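 SH-SY5Y cells seeded at 3 × 10^4 per well, 24 h later exposed to 2.5 µM compound (final 0.05% DMSO) or vehicle for 24 h, then assessed for markers of cell death.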
`CN1CCN(c2ccc(/C=C/C(=O)c3ccc(C(=O)/C=C/c4ccc(N5CCN(C)CC5)cc4)cc3)cc2)CC1`: the Activity entry was “Non-toxic”.

As to `CN1CCN(c2ccc(/C=C3\CCC/C(=C\c4ccc(N5CCN(C)CC5)cc4)C3=O)cc2)CC1`, the Activity result was “Non-toxic”.

As to `CN1CCN(c2ccc(/C=C3\CC/C(=C\c4ccc(N5CCN(C)CC5)cc4)C3=O)cc2)CC1`, the Activity entry is “Non-toxic”.

With `CN1CCN(c2ccc(/C=C/C(=O)c3cccc(C(=O)/C=C/c4ccc(N5CCN(C)CC5)cc4)c3)cc2)CC1`, the Activity result was “Non-toxic”.

On to `CN1CCN(c2ccc(/C=C3\CNC/C(=C\c4ccc(N5CCN(C)CC5)cc4)C3=O)cc2)CC1`, for which the Activity entry is listed as “Non-toxic”.

Regarding `O=C1/C(=C/c2ccc(N3CCCCC3)cc2)CNC/C1=C\c1ccc(N2CCCCC2)cc1`, the Activity entry was “Non-toxic”.

As for `CN1CCN(c2ccc(/C=C3\CN(C)C/C(=C\c4ccc(N5CCN(C)CC5)cc4)C3=O)cc2)CC1`, the Activity entry is “Non-toxic”.

Tested on in the next series: not listed separately
Nature of the series: Inhibition of self-mediated amyloid beta (1 to 42) aggregation after 48 hrs by thioflavin T fluorescence assay. The method, boiled down: (§1)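 Aβ1–42 (final 20 µM) incubated in 10 mM phosphate pH 7.4 at 37 °C for 48 h with or without compound (2, 5, 10, 20, 50 µM). Samples diluted into 50 mM glycine–NaOH pH 8.5 with 5 µM ThT, read at ex 450/em 485 nm. Inhibition % = (1 − IFi/IFc) × 100; mean ± SD from at least two independent measurements.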
Turning to `CN1CCN(c2ccc(/C=C/C(=O)c3ccc(C(=O)/C=C/c4ccc(N5CCN(C)CC5)cc4)cc3)cc2)CC1`, the IC50 was > 50 µM.

The molecule `CN1CCN(c2ccc(/C=C3\CCC/C(=C\c4ccc(N5CCN(C)CC5)cc4)C3=O)cc2)CC1` had an IC50 of 6 µM.

The molecule `CN1CCN(c2ccc(/C=C3\CC/C(=C\c4ccc(N5CCN(C)CC5)cc4)C3=O)cc2)CC1` showed an IC50 of 12.6 µM. Against the preceding molecule, the IC50 is about 2.1-fold higher.

`CN1CCN(c2ccc(/C=C/C(=O)c3cccc(C(=O)/C=C/c4ccc(N5CCN(C)CC5)cc4)c3)cc2)CC1`: half-maximal inhibition (IC50) required 37.8 µM.

Turning to `CN1CCN(c2ccc(/C=C3\CNC/C(=C\c4ccc(N5CCN(C)CC5)cc4)C3=O)cc2)CC1`, 2.5 µM corresponded to half-maximal inhibition (IC50).

`O=C1/C(=C/c2ccc(N3CCCCC3)cc2)CNC/C1=C\c1ccc(N2CCCCC2)cc1` showed an IC50 of 17.2 µM. Compared with the last molecule, the IC50 is about 6.9-fold higher.

Consider `CN1CCN(c2ccc(/C=C3\CN(C)C/C(=C\c4ccc(N5CCN(C)CC5)cc4)C3=O)cc2)CC1`, for which it took 17.6 µM to reach half-maximal inhibition (IC50).

Tested on in the next series: not listed separately
Nature of the series: Inhibition of self-mediated amyloid beta (1 to 42) aggregation at 50 uM after 48 hrs by thioflavin T fluorescence assay relative to control. The method, boiled down:
as §1
In turn, `CN1CCN(c2ccc(/C=C/C(=O)c3ccc(C(=O)/C=C/c4ccc(N5CCN(C)CC5)cc4)cc3)cc2)CC1` gave an inhibition of 35.8%.

On to `CN1CCN(c2ccc(/C=C3\CCC/C(=C\c4ccc(N5CCN(C)CC5)cc4)C3=O)cc2)CC1`, for which the inhibition turned out to be 73.1%.

As for `CN1CCN(c2ccc(/C=C3\CC/C(=C\c4ccc(N5CCN(C)CC5)cc4)C3=O)cc2)CC1`, the inhibition turned out to be 67.2%.

`CN1CCN(c2ccc(/C=C/C(=O)c3cccc(C(=O)/C=C/c4ccc(N5CCN(C)CC5)cc4)c3)cc2)CC1` registered an inhibition of 52.8%.

Consider `CN1CCN(c2ccc(/C=C3\CNC/C(=C\c4ccc(N5CCN(C)CC5)cc4)C3=O)cc2)CC1`, for which the inhibition was found to be 90.2%.

Take `O=C1/C(=C/c2ccc(N3CCCCC3)cc2)CNC/C1=C\c1ccc(N2CCCCC2)cc1`: the inhibition was found to be 64.5%.

On to `CN1CCN(c2ccc(/C=C3\CN(C)C/C(=C\c4ccc(N5CCN(C)CC5)cc4)C3=O)cc2)CC1`, for which the inhibition turned out to be 65.1%.

Tested on in another series: not listed separately
The experiment in a line: Inhibition of amyloid beta (1 to 42) aggregation assessed as decrease of beta-sheet structure formation at 10 uM after 32 hrs by CD spectroscopy assay. In short, it runs like this:
(§2)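 Aβ1–42 (20 µM) incubated at 37 °C with or without 10 µM compound in 10 mM sodium phosphate pH 7.4. At 0, 6, 12 and 32 h, far-UV CD spectra recorded at 25 °C from 190 to 260 nm in a 1 mm quartz cell (bandwidth 0.5 nm, scan 10 nm/min).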
Consider `CN1CCN(c2ccc(/C=C3\CNC/C(=C\c4ccc(N5CCN(C)CC5)cc4)C3=O)cc2)CC1`, for which the inhibition entry is “Active”.

Tested on in a further series: not listed separately
Nature of the series: Inhibition of amyloid beta (1 to 42) aggregation assessed as stabilization of […] structure at 10 uM after 32 hrs by CD spectroscopy assay. In short, it runs like this: as §2
For `CN1CCN(c2ccc(/C=C3\CNC/C(=C\c4ccc(N5CCN(C)CC5)cc4)C3=O)cc2)CC1`, the inhibition entry was “Active”.

Tested on in another series: not listed separately
The experiment in a line: Inhibition of amyloid beta (1 to 42) fibril formation assessed as less thin and short fibrils at 20 to 40 uM after 12 hrs by transmission electron microscopic analysis. The method, boiled down: (§3)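 Aβ1–42 (40 µM) aggregated with or without 20 µM compound and sampled at 0, 12 and 32 h. Samples applied to grids, washed with water, negatively stained for 1 min with 2% uranyl acetate, blotted and examined by transmission EM.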
Take `CN1CCN(c2ccc(/C=C3\CNC/C(=C\c4ccc(N5CCN(C)CC5)cc4)C3=O)cc2)CC1`: the inhibition entry was “Active”.

Tested on in another series: not listed separately
Nature of the series: Inhibition of amyloid beta (1 to 42) fibril formation assessed as few short fibrils and many breakage points in fibrils at 20 to 40 uM after 32 hrs by transmission electron microscopic analysis. The method, boiled down: as §3
On to `CN1CCN(c2ccc(/C=C3\CNC/C(=C\c4ccc(N5CCN(C)CC5)cc4)C3=O)cc2)CC1`, for which the inhibition result is “Active”.

Tested on in another series: not listed separately
Nature of the series: Antioxidant activity assessed as trolox equivalent of APPH-induced radical scavenging activity at 0.625 to 2.5 uM by ORAC fluorescence assay. In kind it is functional. In short, it runs like this: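 AAPH (40 mM) peroxyl-radical decay of fluorescein (140 nM working solution) in 75 mM potassium phosphate pH 7.4; compounds from DMSO stocks tested at final 2.5, 1.25 and 0.625 µM. Each mixture in four replicates, at least four independent runs. Curves normalized to blank, net AUC computed, values expressed as Trolox equivalents from a Trolox standard curve.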
For the molecule `CN1CCN(c2ccc(/C=C/C(=O)c3ccc(C(=O)/C=C/c4ccc(N5CCN(C)CC5)cc4)cc3)cc2)CC1`, the Ratio was 1.1.

For the molecule `CN1CCN(c2ccc(/C=C3\CCC/C(=C\c4ccc(N5CCN(C)CC5)cc4)C3=O)cc2)CC1`, the Ratio worked out at 2.6.

Consider `CN1CCN(c2ccc(/C=C3\CC/C(=C\c4ccc(N5CCN(C)CC5)cc4)C3=O)cc2)CC1`, for which the Ratio was found to be 1.7.

As for `CN1CCN(c2ccc(/C=C/C(=O)c3cccc(C(=O)/C=C/c4ccc(N5CCN(C)CC5)cc4)c3)cc2)CC1`, the Ratio was determined as 1.3.

As to `CN1CCN(c2ccc(/C=C3\CNC/C(=C\c4ccc(N5CCN(C)CC5)cc4)C3=O)cc2)CC1`, the Ratio came to 5.8.

For the molecule `O=C1/C(=C/c2ccc(N3CCCCC3)cc2)CNC/C1=C\c1ccc(N2CCCCC2)cc1`, the Ratio was found to be 2.4.

Regarding `CN1CCN(c2ccc(/C=C3\CN(C)C/C(=C\c4ccc(N5CCN(C)CC5)cc4)C3=O)cc2)CC1`, the Ratio worked out at 4.7.

The subject of the next series is SH-SY5Y. Nature of the series: Antioxidant activity in human SH-SY5Y cells assessed as decrease of tert-butyl hydroperoxide-induced ROS production at 2.5 uM after 24 hrs using DCFH-DA by fluorescence assay. In kind it is functional, cell-based. The method, boiled down:
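SH-SY5Y grown in DMEM with 10% supplement at 37 °C, 5% CO2, seeded 3 × 10^4 cells/well. After 24 h, compounds were added (2.5 µM; reference antioxidants at 20 µM). Cells were loaded with 5 µM DCFH-DA in PBS for 30 min at 37 °C, washed, then exposed to 0.1 mM t-BuOOH for 30 min. Fluorescence read at ex 485/em 535 nm, expressed as % of untreated control.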
In the case of `CN1CCN(c2ccc(/C=C3\CCC/C(=C\c4ccc(N5CCN(C)CC5)cc4)C3=O)cc2)CC1`, the outcome was Active.

As to `CN1CCN(c2ccc(/C=C3\CC/C(=C\c4ccc(N5CCN(C)CC5)cc4)C3=O)cc2)CC1`, the outcome was Active.

For `CN1CCN(c2ccc(/C=C3\CNC/C(=C\c4ccc(N5CCN(C)CC5)cc4)C3=O)cc2)CC1`, the outcome was Active.

Tested on in a further series: not listed separately
The experiment in a line: Metal chelating activity of the compound assessed as formation of copper complex at 20 uM by UV-vis spectrometry. In kind it is functional. In short, it runs like this:
(§4)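 UV spectra recorded for 20 µM compound alone or with 20 µM ZnSO4, CuSO4 or FeSO4.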
Take `CN1CCN(c2ccc(/C=C3\CNC/C(=C\c4ccc(N5CCN(C)CC5)cc4)C3=O)cc2)CC1`: the outcome was Active.

Tested on in a further series: not listed separately
The experiment in a line: Metal chelating activity of the compound assessed as formation of iron complex at 20 uM by UV-vis spectrometry. In kind it is functional. In short, it runs like this: as §4
In the case of `CN1CCN(c2ccc(/C=C3\CNC/C(=C\c4ccc(N5CCN(C)CC5)cc4)C3=O)cc2)CC1`, the result was Active.

Tested on in the next series: not listed separately
The experiment in a line: Metal chelating activity of the compound assessed as formation of zinc complex at 20 uM by UV-vis spectrometry. Type of series: functional. The method, boiled down:
as §4
Consider `CN1CCN(c2ccc(/C=C3\CNC/C(=C\c4ccc(N5CCN(C)CC5)cc4)C3=O)cc2)CC1`, for which the outcome was inactive.

Tested on in the next series: not listed separately
The experiment in a line: Metal chelating activity of the compound assessed as formation of copper complex at 20 uM by molar ratio method. Type of series: functional. In short, it runs like this: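 Molar ratio method: compound solutions titrated with increasing CuSO4 or FeSO4; spectra obtained by subtracting CuSO4 and compound at matching concentrations, monitoring the band at 493 nm.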
With `CN1CCN(c2ccc(/C=C3\CNC/C(=C\c4ccc(N5CCN(C)CC5)cc4)C3=O)cc2)CC1`, the outcome was Active.

Tested on in another series: not listed separately
Nature of the series: Inhibition of copper-induced amyloid beta (1 to 42) aggregation in HEPES buffer at pH 6.6 after 45 mins by thioflavin T fluorescence assay. In short, it runs like this: (§5)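 Aβ1–42 (20 µM) co-incubated with 40 µM Cu2+ or Fe2+ (HEPES pH 6.6) or Zn2+ (HEPES pH 7.4), with 150 µM NaCl, with or without 40 µM compound or clioquinol, at 37 °C for 45 min. Samples diluted into 50 mM glycine–NaOH pH 8.5 with 5 µM ThT; fluorescence read at ex 450/em 485 nm.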
Regarding `CN1CCN(c2ccc(/C=C3\CNC/C(=C\c4ccc(N5CCN(C)CC5)cc4)C3=O)cc2)CC1`, the inhibition entry is “Active”.

Tested on in the next series: not listed separately
Nature of the series: Inhibition of iron-induced amyloid beta (1 to 42) aggregation in HEPES buffer at pH 6.6 after 45 mins by thioflavin T fluorescence assay. In short, it runs like this: as §5
Take `CN1CCN(c2ccc(/C=C3\CNC/C(=C\c4ccc(N5CCN(C)CC5)cc4)C3=O)cc2)CC1`: the inhibition result was “Active”.

Tested on in the next series: not listed separately
The experiment in a line: Inhibition of zinc-induced amyloid beta (1 to 42) aggregation in HEPES buffer at pH 7.4 after 45 mins by thioflavin T fluorescence assay. In short, it runs like this: as §5
Regarding `CN1CCN(c2ccc(/C=C3\CNC/C(=C\c4ccc(N5CCN(C)CC5)cc4)C3=O)cc2)CC1`, the inhibition result is “Active”.
